Source: ChEMBL document CHEMBL3232933, “Pyrazole-5-carboxamides, novel inhibitors of receptor for advanced glycation end products (RAGE)” (Eur J Med Chem, 2014)
The source made the active and inactive calls. The rule behind the calls is not given here.

Key:
[1] = target: T1, Advanced glycosylation end product-specific receptor (Homo sapiens, UniProt Q15109); experiment: Inhibition of biotinylated human RAGE assessed as bound amyloid beta level at 20 uM after 60 mins by ELISA relative to control
How it was run: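 Biotinylated human RAGE (1 µg), Aβ1-42 oligomers (aged in PBS for 24 h at 4 °C) and compound at a single fixed level were co-incubated in TBS-T with 2.5% BSA on streptavidin plates for 60 min at ambient temperature. Bound Aβ was detected with HRP-4G8, TMB and A450. % inhibition is given as mean ± SD of duplicate experiments.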

[2] = target: T1, Advanced glycosylation end product-specific receptor; experiment: Inhibition of biotinylated human RAGE assessed as bound amyloid beta level after 60 mins by ELISA
[3] = AUC in Sprague-Dawley rat at 2 mg/kg, iv; format: ADME, organism-based; set-up: dose 2 mg/kg, route intravenous; settings: plasma
[4] = tested on: Mus musculus; experiment: Antialzheimer activity in ICR mouse injected with human amyloid beta (1 to 42) assessed as reduction of human amyloid beta (1 to 42) level in brain at 25 mg/kg, ip administered 20 mins prior to human amyloid beta (1 to 42) injection measured after 30 mins relative to control; format: functional; set-up: scale not given: the % may be the effect or the level left; settings: route intraperitoneal
How it was run: (§1)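 Male ICR mice, 3 months old (25 g, n = 4), got one i.p. dose of 25 mg/kg or vehicle. After 20 min, human Aβ1-42 in PBS was injected into the tail vein and circulated for 30 min. Human Aβ was then measured in brain extracts and plasma. Values are means ± SD.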

[5] = tested on: Mus musculus; experiment: Antialzheimer activity in ICR mouse injected with human amyloid beta (1 to 42) assessed as increase in human amyloid beta (1 to 42) level in plasma at 25 mg/kg, ip administered 20 mins prior to human amyloid beta (1 to 42) injection measured after 30 mins relative to control; format: functional; settings: route intraperitoneal; how it was run: as §1
[6] = Kinetic solubility of the compound in PBS at pH 7.4 by nephelometric analysis; format: physicochemical; settings: read-out: Kinetic_solubility
How it was run: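 Kinetic solubility was measured on the HCl salt, added from a DMSO stock, in triplicate experiments.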

T1 sequence (Q15109 whole entry): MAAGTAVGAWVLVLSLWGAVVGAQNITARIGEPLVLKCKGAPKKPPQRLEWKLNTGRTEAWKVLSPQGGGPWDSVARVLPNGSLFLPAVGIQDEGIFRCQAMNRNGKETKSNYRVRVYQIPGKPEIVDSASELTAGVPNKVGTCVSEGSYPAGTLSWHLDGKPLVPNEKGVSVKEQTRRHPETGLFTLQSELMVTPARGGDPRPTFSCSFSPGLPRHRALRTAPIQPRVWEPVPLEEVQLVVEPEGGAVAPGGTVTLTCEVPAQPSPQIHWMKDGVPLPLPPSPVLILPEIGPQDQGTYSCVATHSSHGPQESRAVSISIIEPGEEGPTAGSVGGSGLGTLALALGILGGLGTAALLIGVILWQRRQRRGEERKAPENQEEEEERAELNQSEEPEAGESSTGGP

SMILES | inhibition [1] | also measured
CCN(CC)CCOc1ccc(NC(=O)c2cc(-c3ccc(Oc4ccc(Cl)cc4)cc3)nn2C)cc1 | 27% | –
CCN(CC)CCCOc1ccc(NC(=O)c2cc(-c3ccc(OC)cc3)nn2C)cc1 | 20.5% | –
CCCCOc1cc(OCCCN(CC)CC)ccc1NC(=O)c1cc(-c2ccc(OC)cc2)n[nH]1 | inactive | –
CCN(CC)CCCOc1ccc(NC(=O)c2cc(-c3ccc(Oc4ccc(Cl)cc4)cc3)nn2C)cc1 | 33.8% | –
CCCCOc1cc(OCCCN(CC)CC)ccc1NC(=O)c1cc(-c2ccc(Oc3ccc(Cl)cc3)cc2)n[nH]1 | inactive | –
CCCCOc1cc(OCCCN(CC)CC)ccc1NC(=O)c1cc(-c2ccc(Oc3ccc(Cl)cc3)cc2)n(CCC)n1 | 45.7% | –
CCCCOc1cc(OCCCN(CC)CC)ccc1NC(=O)c1cc(-c2ccc(Oc3ccc(Cl)cc3)cc2)n(CCCC)n1 | 36% | –
CCCCOc1cc(OCCCN(CC)CC)ccc1NC(=O)c1cc(-c2ccc(Oc3ccc(F)cc3)cc2)nn1C [listing 2 of 2 here] | – | AUC [3]: 8560 ng·h/mL; Activity [4]: 37.86%; Activity [5]: 4.01%
CCN(CC)CCOc1ccc(NC(=O)c2cc(-c3ccc(OC)cc3)nn2C)cc1 | 20.5% | –
CCCCn1nc(-c2ccc(Oc3ccc(Cl)cc3)cc2)cc1C(=O)Nc1ccc(OCCCN(CC)CC)cc1 | 41.4% | –
CCCCOc1cc(OCCCN(CC)CC)ccc1NC(=O)c1cc(-c2ccc(Oc3ccc(Cl)cc3)cc2)no1 | 32.1% | –
CCCCOc1cc(OCCCN(CC)CC)ccc1NC(=O)c1cc(-c2ccc(Oc3ccc(F)cc3)cc2)nn1C.Cl | – | solubility kinetic [6]: 80.3 µM
CCN(CC)CCOc1cccc(Nc2nc(-c3ccc(Cl)cc3)cc(-c3ccc(Cl)cc3)n2)c1 | – | AUC [3]: 10600 ng·h/mL
CCCCOc1cc(OCCCN(CC)CC)ccc1NC(=O)c1cc(-c2ccc(OC3CCCCC3)cc2)nn1C | 76% | IC50 [2]: 2.5 µM
CCCCOc1cc(OCCCN(CC)CC)ccc1NC(=O)c1cc(-c2ccc(OC)cc2)nn1C | 32.4% | –
CCN(CC)CCOc1cccc(Nc2nc(-c3ccc(Cl)cc3)cc(-c3ccc(Cl)cc3)n2)c1.Cl | – | solubility kinetic [6]: 16.5 µM

Second part, led by results:

inhibition [1] | SMILES | also measured
49.7% | CCCCOc1cc(OCCCN(CC)CC)ccc1NC(=O)c1cc(-c2ccc(Oc3ccc(Cl)cc3)cc2)nn1C | –
inactive | CCCCOc1cc(OCCCN(CC)CC)ccc1NC(=O)c1cc(-c2ccc(Oc3ccc(Cl)cc3)cc2)nn1CCCC | –
74.2% | CCCCOc1cc(OCCCN(CC)CC)ccc1NC(=O)c1cc(-c2ccc(Oc3ccc(OC)cc3)cc2)nn1C | IC50 [2]: 7.8 µM
77% | CCCCOc1cc(OCCCN(CC)CC)ccc1NC(=O)c1cc(-c2ccc(Oc3ccccc3)cc2)nn1C | IC50 [2]: 5.4 µM
83.1% | CCCCOc1cc(OCCCN(CC)CC)ccc1NC(=O)c1cc(-c2ccc(Oc3ccc(C(F)(F)F)cc3)cc2)nn1C | IC50 [2]: 1.9 µM
44.6% | CCCCOc1cc(OCCCN(CC)CC)ccc1NC(=O)c1cc(-c2ccc(Oc3ccc(Cl)cc3)cc2)nn1CCC | –
79.3% | CCCCOc1cc(OCCCN(CC)CC)ccc1NC(=O)c1cc(-c2ccc(Oc3ccc(F)cc3)cc2)nn1C [listing 1 of 2 here] | –
52.6% | CCCCOc1cc(OCCCN(CC)CC)ccc1NC(=O)c1cc(-c2ccc(Oc3ccccn3)cc2)nn1C | IC50 [2]: 18.9 µM
37% | CCCCOc1cc(OCCCN(CC)CC)ccc1NC(=O)c1cc(-c2ccc(Oc3cccc(F)c3)cc2)nn1C | –
34.1% | CCCCOc1cc(OCCCN(CC)CC)ccc1NC(=O)c1cc(-c2ccc(Oc3ccc(OC)c(F)c3)cc2)nn1C | –
44.7% | CCCCOc1cc(OCCCN(CC)CC)ccc1NC(=O)c1cc(-c2ccc(Oc3ccc(Cl)cc3)cc2)nn1CC | –
36.5% | CCCCOc1cc(OCCCN(CC)CC)ccc1NC(=O)c1cc(-c2ccc(Oc3ccc(OC)c(Cl)c3)cc2)nn1C | IC50 [2]: 5.3 µM
inactive | CCCCOc1cc(OCCCN(CC)CC)ccc1NC(=O)c1cc(-c2ccc(Oc3ccc(C(C)(C)C)cc3)cc2)nn1C | –
29.5% | CCCCOc1cc(OCCCN(CC)CC)ccc1NC(=O)c1cc(-c2ccc(Oc3ccccc3F)cc2)nn1C | –
19.9% | CCCCOc1cc(OCCCN(CC)CC)ccc1NC(=O)c1cc(-c2ccc(Oc3ccc(F)c(F)c3)cc2)nn1C | –
